An excerpt weighted towards active compounds, which were near 2.7% of everything screened.
Hep lipid drop: modulators of hepatic lipid droplet formation. AML12 mouse hepatocytes, oleate lipid droplets, BODIPY imaging. inhibition, % at 6.5 µM. hit rate 0.4% among 240,000. AID 1656;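 active = lipid droplet intensity inhibited by at least 50%, with more than 500 cells counted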
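material = mouse AML12 hepatocyte cell line, fixed after treatment | also added = 100 µM oleic acid challenge | doses = compound at 6.5 µM only | schedule = overnight exposure | technique = Image-based BODIPY and DAPI two-channel analysis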
MC4R barr agon: activates human MC4R beta-arrestin recruitment; P32245; U2OS MC4R beta-arrestin complementation, luminescence; percent of melanotan II response, DMSO zero; activation, % at 8.9 µM; hit rate 0.98% among 360,000;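 active = activation above a per-plate cutoff, the mean activation of sample wells on that plate plus 3 SD, cut at about 8% in these data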
MC4R antagonist: blocks human MC4R cAMP signaling. AID 540295. MC4R-expressing cells, MTII-stimulated cAMP, LANCE TR-FRET. hit rate 0.48% among 360,000. P32245. inhibition, % at 6.5 µM;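 active = inhibition above its plate's cutoff, the mean of tested wells on that plate plus 3 SD, cut at about 29% in these data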
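Material – human MC4R-expressing U2OS cells · Repeats – no replicates · Detection – TR-FRET with Eu-cAMP and labeled anti-cAMP, 671 nm · Times – compound 30 min, challenge 1 h, detection 1 h · Compound – single nominal compound dose of 6.5 µM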
NTR1 agonist: agonists of human neurotensin receptor NTR1. NTR1-U2OS beta-arrestin-GFP spot imaging, agonist mode. activation, % at 20 µM. hit rate 0.17% among 330,000. AID 493036;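 active = activation at or above 40% of the spot to cytoplasm intensity ratio, with at least 20 cells analyzed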
PREPL inhibitor: inhibits the human prolyl oligopeptidase-like enzyme; recombinant PREPL, fluorescence polarization activity-based probe; inhibition, % at 5.96 µM; hit rate 0.68% among 320,000; AID 2751
m5-HT2A agonist: agonists of mouse serotonin 5-HT2A receptor (HTR2A); CHO-K1 mHTR2A beta-arrestin complementation, luminescence; percent of 30 µM serotonin response; hit rate 0.66% among 360,000; activation, % at 7.6 µM;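 active = activation above a run cutoff, the mean activation of all tested compounds plus 3 SD, cut at about 14% in these data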
Target sequence (P35363 whole entry, looked up): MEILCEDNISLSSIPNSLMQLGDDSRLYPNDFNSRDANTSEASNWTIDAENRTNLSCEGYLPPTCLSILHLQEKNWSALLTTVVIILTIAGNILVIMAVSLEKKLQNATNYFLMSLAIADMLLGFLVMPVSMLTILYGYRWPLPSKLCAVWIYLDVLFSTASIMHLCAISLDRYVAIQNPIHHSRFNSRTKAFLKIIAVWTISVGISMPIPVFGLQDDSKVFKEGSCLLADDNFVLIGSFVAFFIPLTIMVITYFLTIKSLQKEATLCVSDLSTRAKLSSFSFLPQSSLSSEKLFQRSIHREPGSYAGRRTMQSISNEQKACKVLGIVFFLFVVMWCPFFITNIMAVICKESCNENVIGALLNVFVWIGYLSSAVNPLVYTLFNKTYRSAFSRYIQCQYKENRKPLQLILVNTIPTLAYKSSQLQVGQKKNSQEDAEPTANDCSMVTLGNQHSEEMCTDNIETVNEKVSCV
PREPL confirm: human PREPL inhibition, confirmation; inhibition, % at 5.96 µM; recombinant PREPL, fluorescence polarization activity probe; hit rate 67% among 2,000; shares compounds with PREPL inhibitor
A number is an active result; n = inactive; x = no result shown. Cut-off read from the data, not from the text of the source, unless noted: active = inhibition above about 43%; inactive = the rest.

SMILES	Hep lipid drop	MC4R barr agon	MC4R antagonist	NTR1 agonist	PREPL inhibitor	m5-HT2A agonist	PREPL confirm
O=C(COc1cccc(Br)c1)Nc1ccc(N2CCOCC2)cc1N1CCOCC1	x	n	n	n	45.8	n	n
Cc1cc(C)c2nc(C)cc(N/N=C/c3ccc(O)cc3)c2c1	n	n	n	n	71.7	n	68.4
COc1cc2c(cc1OC)[C@@H](NC(=O)CCC1CCCCC1)[C@H](O)C2	x	n	n	n	x	n	x
CN(CC(=O)N1CCN(Cc2ccccc2)CC1)C(=O)Cc1ccc(Cl)c(Cl)c1	x	n	n	n	45.7	n	n
CCOc1ccc(-c2cccc(NS(=O)(=O)c3ccc([N+](=O)[O-])cc3)c2)nn1	x	n	n	n	n	n	x
Cc1cc2oc3cc(NCCC4CCCN4C)ccc3c(=O)c2cc1C (configuration not stated)	x	n	n	n	n	n	x
Cc1ccc(C(=O)Nc2ccc(Br)cc2)cc1S(=O)(=O)Nc1ccccn1	n	n	n	n	43	n	n
O=C(Nc1ccc(Cl)c(Cl)c1)C1C2C=CC3(O2)C1C(=O)N(CCN1CCCCC1)C3C(=O)NC1CCCCC1 (configuration not stated)	n	n	n	n	50	n	52
O=C(CCn1c(=O)oc2ccccc21)N1CCN(c2ccccc2F)CC1	x	n	n	n	62.1	n	n
CSCCC(c1nc2ccccc2[nH]1)n1c(=O)c(-c2ccco2)nc2ccccc21 (configuration not stated)	x	x	x	x	x	n	x
COc1cccc(-n2nc(C(=O)Nc3ccc4c(c3)OCO4)c3ccccc3c2=O)c1	n	n	n	n	n	n	x
O=C(NCCNc1ccc2ccccc2c1)c1cccn2c(=O)c3sccc3nc12	n	x	x	n	50.7	x	n
NC(=O)c1ccc(NC(=O)COC(=O)c2ccccc2Nc2ccccc2)cc1	n	n	n	n	n	n	x
COc1cc(NS(=O)(=O)c2ccc(NC(=O)CCC(=O)O)cc2)nc(OC)n1	n	n	n	n	n	n	x
Cc1ccsc1C(=O)Nc1ccc(F)c([N+](=O)[O-])c1	n	n	n	n	45	n	n
Cc1cc(C)cc(NC(=O)c2cnn(-c3ccccc3)c2C2CCNCC2)c1	n	n	n	n	n	n	x
Cn1c(N)c(C(=O)c2ccc(F)cc2F)c(=O)n(C)c1=O	n	n	n	n	n	n	x
COc1ccc(O)c(/C=N/Nc2nc(Nc3ccccc3)nc(-n3nc(C)cc3C)n2)c1	n	n	n	n	43.7	n	n
O=C1c2ccccc2-c2onc3c(N4CCN(CCO)CC4)cc(N4CCN(C(=O)c5ccco5)CC4)c1c23	n	n	n	n	44.7	n	55.7
COc1ccc(OC)c(CNC(=O)CCS(=O)(=O)c2ccc3c(c2)oc(=O)n3C)c1	n	n	n	n	n	n	x
Cc1ccc(-c2nnc(Nc3ccc(O)cc3)c3ccccc23)cc1S(=O)(=O)NCCO	n	n	n	n	x	n	x
c1ccc(N2CCN(c3nc(NCc4ccco4)c4ccccc4n3)CC2)cc1	n	n	n	n	56	n	56
Cc1cc(C)n(CCCNC(=O)C2CCC(=O)N(CCc3ccc(Cl)cc3)C2)n1 (configuration not stated)	n	n	n	n	n	n	x
COc1ccc(CNC(=O)Cc2c(C(=O)O)[nH]c3ccccc23)c(OC)c1	x	n	n	n	126	n	n
Cc1c(CN2CCN(CC(C)C)C(CCO)C2)[nH]c2ccc(Cl)cc12 (configuration not stated)	n	n	n	n	46.1	n	43.7
SMILES	Hep lipid drop	MC4R barr agon	MC4R antagonist	NTR1 agonist	PREPL inhibitor	m5-HT2A agonist	PREPL confirm
CCc1ccc(CNc2ccc3c(c2)ncn3CC)cc1	n	n	n	n	n	n	x
Cc1ccc(OCC(=O)Nc2ccc(N3CCN(C(=O)c4ccco4)CC3)cc2)cc1C	n	n	n	n	51.7	n	56.5
CN1CCN(C(=O)C2=C[C@@H](c3ccccc3)C[C@@H](OCc3ccc(CO)cc3)O2)CC1	n	n	n	n	46	n	49
CCN(CC)CCNc1ccc(CO)c2sc3ccccc3c(=O)c12	n	n	n	n	45	n	58
CN(C)c1ccc(C(CN)c2c[nH]c3ccccc23)cc1 (configuration not stated)	n	n	n	n	61.1	n	57.2
Cc1ccc(Cl)cc1Nc1nc(-c2sc(NC(=O)c3ccco3)nc2C)cs1	x	n	n	n	n	n	x
CCOC(=O)c1ccc[n+](C(C)C(=O)c2ccc(-c3ccccc3)cc2)c1 (configuration not stated)	n	n	n	n	61.5	n	48.5
CCOc1ccc(CCN2C(=O)C(=O)N([C@@H](CC(C)C)CN3CCC[C@H]3CN3C(=O)C(=O)NC[C@@H]3CC(C)C)C[C@@H]2CC(C)C)cc1	x	x	x	x	x	n	x
COc1cccc(C2CC(c3ccccc3C)n3nc(N)nc3N2)c1 (configuration not stated)	n	n	n	n	n	n	x
COc1cn(-c2ccccc2)nc1C(=O)NCc1ccccc1	n	n	n	n	n	n	x
C#CCOCCOCCOCCNc1nc(N2CCN(C(=O)[C@H](CCCCN)n3cc([C@@H](N)CO)nn3)CC2)nc(N2CCN(C(=O)[C@H](Cc3cc4ccccc4[nH]3)n3cc([C@@H](N)Cc4ccc(O)cc4)nn3)CC2)n1	n	x	x	n	55	x	50
CC1=Nc2nc(N3CCCCCC3)c(C#N)c3c4c(nc(c23)N1)N(c1ccc2ccccc2c1)C(=O)C4	x	n	n	n	63.1	n	60.6
C=C(C)COc1ccc2c(C)c(CCC(=O)N3C[C@H]4C[C@@H](C3)c3cccc(=O)n3C4)c(=O)oc2c1	x	n	n	n	n	n	x
COC(=O)c1ccc2c(=O)n(Cc3ccc4c(c3)OCO4)c(SCC(=O)N3CCCC3)nc2c1	n	x	x	n	n	x	x
Cc1ccccc1-c1nc(CN2CCC(C(=O)N3CCN(c4ccccn4)CC3)CC2)c(C)o1	x	n	n	n	49.3	n	n
CCN=C1S/C(=C\c2cc(Br)c(O)c(OC)c2)C(=O)N1CC	n	n	n	n	x	n	x
O=C(Nc1ccncc1)c1cccc(F)c1	n	n	n	n	n	n	x
CCC(=O)c1ccc2c(c1)N(CCCN(C)C)c1ccccc1S2	x	n	n	n	64	n	55

Source: PubChem BioAssay
